Data: ChEMBL document CHEMBL4431385, “Substituted tetracyclic indole core derivatives of HCV NS5A inhibitor MK-8742” (Bioorg Med Chem Lett, 2016)
Positions count from the first letter of the chain named.

Columns and labels:
[1] = biological target: T1, Nonstructural protein 5A (Hepatitis C virus) (UniProt Q5L478); experiment: Inhibition of HCV GT1a NS5A assessed as suppression of replicon RNA level by real-time PCR analysis; settings: Hepatitis C virus subtype 1a
T1 sequence (whole entry): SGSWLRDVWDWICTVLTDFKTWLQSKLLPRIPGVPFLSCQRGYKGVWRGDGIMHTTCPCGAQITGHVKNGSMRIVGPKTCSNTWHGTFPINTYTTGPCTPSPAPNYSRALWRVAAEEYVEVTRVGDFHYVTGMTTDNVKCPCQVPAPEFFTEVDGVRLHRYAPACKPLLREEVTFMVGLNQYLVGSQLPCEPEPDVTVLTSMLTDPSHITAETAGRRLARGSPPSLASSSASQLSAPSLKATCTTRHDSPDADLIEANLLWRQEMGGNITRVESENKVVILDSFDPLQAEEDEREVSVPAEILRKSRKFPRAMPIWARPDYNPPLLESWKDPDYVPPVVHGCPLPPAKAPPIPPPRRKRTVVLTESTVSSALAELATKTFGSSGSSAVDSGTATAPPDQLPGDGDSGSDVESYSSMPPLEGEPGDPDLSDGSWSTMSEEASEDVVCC

[2] = biological target: T1, Nonstructural protein 5A (Hepatitis C virus); experiment: Inhibition of HCV GT2b NS5A assessed as suppression of replicon RNA level by real-time PCR analysis; settings: Hepatitis C virus subtype 2b
Summary of the method: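 GT2b replicon, which carries the naturally occurring NS5A 31M resistance-associated variant; potency given as EC90 in nM.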

[3] = test system: Nonstructural protein 5A (Hepatitis C virus), Q5L478 [UNDEFINED MUTATION]; experiment: Inhibition of HCV GT1a NS5A L31V mutant assessed as suppression of replicon RNA level by real-time PCR analysis; settings: Hepatitis C virus subtype 1a
[4] = test system: T2, Nonstructural protein 5A (Hepatitis C virus), Q5L478 [Y93H]; experiment: Inhibition of HCV GT1a NS5A Y93H mutant assessed as suppression of replicon RNA level by real-time PCR analysis; settings: Hepatitis C virus subtype 1a
T2 sequence (whole entry): T1 sequence (whole entry) with Y93H

[5] = biological target: T1, Nonstructural protein 5A (Hepatitis C virus); experiment: Inhibition of HCV GT3a NS5A assessed as suppression of replicon RNA level by real-time PCR analysis; settings: Hepatitis C virus subtype 3a

SMILES	EC90 [1]	EC90 [2]	EC90 [3]	EC90 [4]	EC90 [5]
COC(=O)N[C@H](C(=O)N1CCC[C@H]1c1ncc(-c2cc(F)c3c(c2)OC(c2ccc(OC)cc2)n2c-3cc3cc(-c4cnc([C@@H]5CCCN5C(=O)[C@@H](NC(=O)OC)C(C)C)[nH]4)ccc32)[nH]1)C(C)C (some centres undefined)	0.01 nM	5 nM	0.2 nM	3 nM	
CCOc1cccc(C2Oc3cc(-c4cnc([C@@H]5C[C@@H](F)CN5C(=O)[C@@H](NC(=O)OC)C(C)C)[nH]4)cc(F)c3-c3cc4cc(-c5cnc([C@@H]6CCCN6C(=O)[C@@H](NC(=O)OC)C(C)C)[nH]5)ccc4n32)c1 (some centres undefined)	0.01 nM	17 nM		0.4 nM	0.1 nM
CCOc1cccc(C2Oc3cc(-c4cnc([C@@H]5CCCN5C(=O)[C@@H](NC(=O)OC)C(C)C)[nH]4)cc(F)c3-c3cc4cc(-c5cnc([C@@H]6CCCN6C(=O)[C@@H](NC(=O)OC)C(C)C)[nH]5)ccc4n32)c1 (some centres undefined)	0.01 nM	8 nM	0.2 nM	2 nM	0.02 nM
COC(=O)N[C@H](C(=O)N1CCC[C@H]1c1ncc(-c2cc3c(c(-c4ccccc4)c2)-c2cc4cc(-c5cnc([C@@H]6CCCN6C(=O)[C@@H](NC(=O)OC)C(C)C)[nH]5)ccc4n2CO3)[nH]1)C(C)C	1 nM	108 nM	1 nM	250 nM	47 nM
COC(=O)N[C@H](C(=O)N1CCC[C@H]1c1ncc(-c2ccc3c(c2)cc2n3C(c3cccc(OC(F)(F)F)c3)Oc3cc(-c4cnc([C@@H]5C[C@@H](F)CN5C(=O)[C@@H](NC(=O)OC)C(C)C)[nH]4)ccc3-2)[nH]1)C(C)C (some centres undefined)	0.02 nM	48 nM	1.8 nM	1.7 nM	
CCOc1cccc(C2Oc3cc(-c4cnc([C@@H]5CCCN5C(=O)[C@@H](NC(=O)OC)C(C)C)[nH]4)ccc3-c3cc4cc(-c5cnc([C@@H]6CCCN6C(=O)[C@@H](NC(=O)OC)C(C)C)[nH]5)ccc4n32)c1 (some centres undefined)	0.02 nM	22 nM	0.9 nM	16 nM	0.2 nM
COC(=O)N[C@H](C(=O)N1CCC[C@H]1c1ncc(-c2ccc3c(c2)cc2n3C(c3cccc(OC(C)C)c3)Oc3cc(-c4cnc([C@@H]5C[C@@H](F)CN5C(=O)[C@@H](NC(=O)OC)C(C)C)[nH]4)cc(F)c3-2)[nH]1)C(C)C (some centres undefined)	0.01 nM	28 nM	0.6 nM	0.9 nM	0.07 nM
COC(=O)N[C@H](C(=O)N1CCC[C@H]1c1ncc(-c2ccc3c(c2)OC(c2cc(Cl)cc(OC)c2)n2c-3cc3cc(-c4cnc([C@@H]5CCCN5C(=O)[C@@H](NC(=O)OC)C(C)C)[nH]4)ccc32)[nH]1)C(C)C (mixture of isomers)	0.03 nM	202 nM	0.2 nM	15 nM	0.8 nM
COC(=O)N[C@H](C(=O)N1CCC[C@H]1c1ncc(-c2cc(F)c3c(c2)OC(c2cc(OC)cc(OC)c2)n2c-3cc3cc(-c4cnc([C@@H]5CCCN5C(=O)[C@@H](NC(=O)OC)C(C)C)[nH]4)ccc32)[nH]1)C(C)C (some centres undefined)	0.004 nM	0.6 nM	0.1 nM	3 nM	0.06 nM
COC(=O)N[C@H](C(=O)N1CCC[C@H]1c1ncc(-c2ccc3c(c2)OC(c2cccc(OC(C)C)c2)n2c-3cc3cc(-c4cnc([C@@H]5CCCN5C(=O)[C@@H](NC(=O)OC)C(C)C)[nH]4)ccc32)[nH]1)C(C)C (some centres undefined)	0.01 nM	145 nM	0.5 nM	34 nM	0.08 nM
COC(=O)N[C@H](C(=O)N1C[C@H](F)C[C@H]1c1ncc(-c2cc(F)c3c(c2)OC(c2ccc(OC(F)(F)F)cc2)n2c-3cc3cc(-c4cnc([C@@H]5C[C@@H](F)CN5C(=O)[C@@H](NC(=O)OC)C(C)C)[nH]4)ccc32)[nH]1)C(C)C (some centres undefined)	0.01 nM	35 nM		0.2 nM	1 nM
COC(=O)N[C@H](C(=O)N1CCC[C@H]1c1ncc(-c2ccc3c(c2)OC(c2ccc(OC)cc2)n2c-3cc3cc(-c4cnc([C@@H]5CCCN5C(=O)[C@@H](NC(=O)OC)C(C)C)[nH]4)ccc32)[nH]1)C(C)C (some centres undefined)	0.04 nM	15 nM		82 nM	
